The list is not random: actives were taken first. Their share in the collection is about 4.7%.
Jurkat NFkB inh: lowers PMA/ionomycin-induced NF-kB signal in Jurkat cells | PMA/ionomycin-induced NF-kB luciferase reporter, luminescence | inhibition, % at 4 µM | 0.53% of 330,000 active | AID 435003; in the data active means inhibition above about 50%
697 NFkB inh: inhibitors of the PMA/ionomycin-induced NF-kB reporter in 697 B cells. 697 B-cell NF-kB luciferase reporter, 16 h. inhibition, % at 4 µM. AID 435022. 0.33% of 330,000 active; in the data active means inhibition above about 35%
Mdm2 MdmX PPI: human Mdm2/MdmX binding inhibition; O15151+Q00987; SaOS-2 split-luciferase Mdm2/MdmX complementation, luminescence; inhibition, % at 8 µM; AID 485346; 3% of 330,000 active;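 active means inhibition of at least 50% at 8 µM in the primary screen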
Target sequence (O15151 whole entry, looked up): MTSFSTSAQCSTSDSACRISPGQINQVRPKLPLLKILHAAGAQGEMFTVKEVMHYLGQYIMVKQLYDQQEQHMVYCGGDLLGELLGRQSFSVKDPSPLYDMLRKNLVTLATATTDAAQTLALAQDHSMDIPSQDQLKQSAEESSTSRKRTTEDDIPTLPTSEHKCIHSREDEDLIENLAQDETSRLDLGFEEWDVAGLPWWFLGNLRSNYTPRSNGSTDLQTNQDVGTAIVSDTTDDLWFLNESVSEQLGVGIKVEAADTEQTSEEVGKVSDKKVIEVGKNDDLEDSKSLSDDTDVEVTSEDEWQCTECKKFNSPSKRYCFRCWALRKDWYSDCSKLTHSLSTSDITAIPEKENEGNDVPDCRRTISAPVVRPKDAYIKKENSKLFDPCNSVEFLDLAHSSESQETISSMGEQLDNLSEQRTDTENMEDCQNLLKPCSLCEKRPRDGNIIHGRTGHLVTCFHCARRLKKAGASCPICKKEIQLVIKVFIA
Target sequence (Q00987 whole entry, looked up): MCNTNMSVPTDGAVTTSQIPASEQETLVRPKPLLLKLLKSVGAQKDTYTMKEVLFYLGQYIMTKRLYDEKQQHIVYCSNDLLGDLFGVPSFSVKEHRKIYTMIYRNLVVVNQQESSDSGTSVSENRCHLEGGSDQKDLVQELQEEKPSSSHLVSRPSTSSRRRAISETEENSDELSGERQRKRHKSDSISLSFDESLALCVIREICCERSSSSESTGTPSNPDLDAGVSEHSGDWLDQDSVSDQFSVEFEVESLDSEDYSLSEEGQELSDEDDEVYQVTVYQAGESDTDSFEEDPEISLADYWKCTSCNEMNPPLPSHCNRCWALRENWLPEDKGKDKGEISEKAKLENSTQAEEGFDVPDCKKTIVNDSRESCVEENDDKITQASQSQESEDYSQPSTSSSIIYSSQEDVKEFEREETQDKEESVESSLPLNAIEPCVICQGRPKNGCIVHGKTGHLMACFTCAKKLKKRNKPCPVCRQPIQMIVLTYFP
VIM-2 inhibitor: inhibitors of Pseudomonas aeruginosa VIM-2 metallo-beta-lactamase; inhibition, % at 5.6 µM; 0.89% of 290,000 active; purified VIM-2, nitrocefin hydrolysis, epi-absorbance fluorescence; AID 1527;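 active means inhibition above the mean of all tested compounds plus 3 SD, cutoff set per screening run, cut at about 7.5% in these data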;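 further: red hydrolysis product quenches plate fluorescence so inhibitors raise well fluorescence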
IMP-1 inh: inhibitors of Pseudomonas aeruginosa IMP-1 metallo-beta-lactamase; inhibition, % at 5.6 µM; AID 1556; purified IMP-1, nitrocefin hydrolysis, epi-absorbance fluorescence; 0.45% of 290,000 active;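 active means inhibition above the mean plus 3 SD of all compounds in the same screening run, cut at about 4.5% in these data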
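System: Purified recombinant IMP-1 metallo-beta-lactamase enzyme | Measured by: Fluorescence quenching readout, ex 480/em 530 nm | Replication: Singlicate | Incubation: 15 min preincubation plus 25 min reaction at 25 °C | Evaluation: Percent inhibition from optical density relative to buffer-blank wells | Benchmarks: DMSO with and without IMP-1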
aSyn 5UTR inh: 5' untranslated region of α-synuclein, MLPCN primary screen; alpha-synuclein 5'UTR reporter, inhibitor activity; inhibition, % (tested at 7.5 µM); 0.82% of 300,000 active; in the data active means inhibition above about 60%;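 further: H4 neuroglioblastoma cells stably carrying SNCA 5'UTR luciferase fusion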
Jurkat NFkB conf: lowers PMA/ionomycin-induced NF-kB signal in Jurkat cells; shares compounds with Jurkat NFkB inh; Jurkat NF-kB luciferase, 16 h; inhibition, % at 4 µM; 27% of 2,700 active; AID 435020;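 active means inhibition reaching about 45% at 4 µM in either replicate, limit read from the data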
697 NFkB conf: lowers PMA/ionomycin-induced NF-kB signal in 697 B cells; shares compounds with 697 NFkB inh; 697 B-cell NF-kB luciferase, 16 h; inhibition, % at 4 µM; 35% of 2,000 active; in the data active means inhibition mostly above about 28%, no sharp cut-off; inactive means mostly below about 22%
Mdm2-MdmX conf: confirmation of human Mdm2/MdmX interaction inhibitors | AID 489028 | 55% of 10,000 active | shares compounds with Mdm2 MdmX PPI | Mdm2-MdmX binding, luminescent assay | inhibition, % at 8 µM; in the data active means inhibition above about 40%
FLuc counter: inhibits full-length luciferase, flagging false Mdm2/MdmX hits; shares compounds with Mdm2 MdmX PPI; SaOS-2 full-length luciferase counterscreen, luminescence; inhibition, % at 8 µM; 77% of 6,200 active;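 active means mean inhibition at 8 µM reaching about 37%, which flags the compound as non-specific, limit read from the data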;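 further: p53-null SaOS-2 cells with luciferase driven by a doxycycline-inducible promoter; compound on cells about two nights before reading with doxycycline added after day one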
Each line names hits and unclear results; the compound was inactive in the other large screens (follow-up assays come after a bar, where shown).

Cc1ccc(NC(=O)c2ccc3c(c2)OCO3)cc1Cl	none | Jurkat NFkB conf inactive | 697 NFkB conf inactive
COc1ccc(C(=O)c2ccc(N(C)C)cc2)c(OC)c1	Jurkat NFkB inh 67.9, Mdm2 MdmX PPI 61.7 | Jurkat NFkB conf 47.0 | Mdm2-MdmX conf 47.6 | FLuc counter 36.9
COc1ccc(-n2c(SCC(=O)NCCCN3CCCC3=O)nnc2C(C)N2CCCCC2)cc1 (configuration not stated)	none
COc1ccc(NC(=O)CSc2nc3[nH]c(=O)cc(O)c3s2)c(OC)c1	none (no result: VIM-2 inhibitor, IMP-1 inh, aSyn 5UTR inh)
C/C(=N\NC(=O)c1nnn(-c2nonc2N)c1CN(C)c1ccccc1)c1ccc(O)cc1	none
C=C1C(=O)O[C@@H]2C[C@@H](C)[C@@H]3C=CC(=O)[C@@]3(C)[C@@H](OC(C)=O)[C@H]12	Jurkat NFkB inh 96, 697 NFkB inh 100, Mdm2 MdmX PPI 100, aSyn 5UTR inh 95 (no result: VIM-2 inhibitor, IMP-1 inh) | Jurkat NFkB conf 98 | 697 NFkB conf 100 | Mdm2-MdmX conf 100 | FLuc counter 51
COc1cccc(-c2cc(=O)c3cc(NC(=O)c4ccccc4)ccc3[nH]2)c1	Jurkat NFkB inh 89.5, Mdm2 MdmX PPI 58.7, aSyn 5UTR inh 81.8 | Jurkat NFkB conf 51.8 | Mdm2-MdmX conf 58.1 | FLuc counter 41.6
O=C(c1cccc(N2CCCC2=O)c1)N1CCN(c2cccc(Cl)c2)CC1	Jurkat NFkB inh 53.1, Mdm2 MdmX PPI 57.3 | Jurkat NFkB conf inactive | Mdm2-MdmX conf 68.3 | FLuc counter 48.4
O=Cc1cc2ccccc2nc1SCc1ccc(Cl)c(Cl)c1	Jurkat NFkB inh 57, Mdm2 MdmX PPI 64, IMP-1 inh 4.7, aSyn 5UTR inh 109 | Jurkat NFkB conf inactive | Mdm2-MdmX conf 62 | FLuc counter 86
COc1ccc(-c2nc(SCC(=O)Nc3cc(C)on3)n[nH]2)cc1	none
COc1cc(/C=N/NC(=O)c2ccc(NC(=O)C3CCCCC3)cc2)ccc1O	none
CCN(CC)c1ccc2c(cc1=O)[C@@H](NC)CCc1cc(OC)c(OC)c(OC)c1-2	Jurkat NFkB inh 60.0, Mdm2 MdmX PPI 68.9, aSyn 5UTR inh 107.2 | Jurkat NFkB conf inactive | Mdm2-MdmX conf 61.2 | FLuc counter 90.5
CCCc1cc(NCc2ccccn2)n2c(nc3ccccc32)c1C#N	none
CC(C)N(Cc1ccccc1)S(=O)(=O)c1ccc(Cl)nc1	none (no result: VIM-2 inhibitor, IMP-1 inh)
CCC(C)(C)c1ccc(OCCCC[n+]2cccc(C)c2C)c(C(C)(C)CC)c1	Jurkat NFkB inh 94.2, Mdm2 MdmX PPI 100.2, aSyn 5UTR inh 100.8 | Jurkat NFkB conf 74.5 | Mdm2-MdmX conf 98.5 | FLuc counter 53.0
CCCCCCCCCCCCCCCC[n+]1cccc(C(=O)N(CC)CC)c1	Jurkat NFkB inh 85.7, Mdm2 MdmX PPI 77.1 | Jurkat NFkB conf 74.8 | Mdm2-MdmX conf 66.5 | FLuc counter inactive
O=C(OCCN1C(=O)c2cccc3c(N4CCOCC4)ccc(c23)C1=O)c1ccc(Cl)cc1	Jurkat NFkB inh 64.3, Mdm2 MdmX PPI 72.9 | Jurkat NFkB conf inactive | Mdm2-MdmX conf 53.5 | FLuc counter 69.2
CCc1cc2c(=O)n(Cc3ccco3)c(SCc3c(C)noc3C)nc2s1	Jurkat NFkB inh 55, Mdm2 MdmX PPI 72 | Jurkat NFkB conf inactive | Mdm2-MdmX conf 66 | FLuc counter 48
CSCCC(NC(=O)c1ccccc1)C(=O)NCCCn1nc(C)cc1C (configuration not stated)	none (no result: VIM-2 inhibitor, IMP-1 inh, aSyn 5UTR inh)
Cc1nc(C)c(-c2csc(Nc3ccccn3)n2)s1	none | 697 NFkB conf inactive
CCOC(=O)c1[nH]c2ccc(OC)cc2c1NC(=S)N1CCN(c2ccccc2)CC1	none
O=C(/C=C\Nc1ccc2c(c1)OCO2)c1ccc(Cl)s1	none | Jurkat NFkB conf inactive | 697 NFkB conf inactive
COCCNc1nc(-c2cc(C(=O)Nc3ccccc3)on2)cc(C(C)C)n1	none (no result: VIM-2 inhibitor, IMP-1 inh)
Cc1ccnc(NC(=O)CCCOc2cc(=O)n(C)c3ccccc23)c1	Jurkat NFkB inh 66, 697 NFkB inh 61, Mdm2 MdmX PPI 75 | Jurkat NFkB conf 58 | 697 NFkB conf 48 | Mdm2-MdmX conf 84 | FLuc counter 117
COC(=O)c1nnn(-c2cc(Cl)cc(Cl)c2)c1C(=O)OC	none
CCc1ccc(S(=O)(=O)/N=C2\C=C(Nc3ccc(O)cc3)C(=O)c3ccccc32)cc1	Jurkat NFkB inh 53.6, Mdm2 MdmX PPI 100.3, aSyn 5UTR inh 101.4 | Jurkat NFkB conf 52.1 | Mdm2-MdmX conf 96.6 | FLuc counter inactive
COC(=O)Nc1ccc(S(=O)(=O)N2CCCc3ccccc32)cc1	Jurkat NFkB inh 60.8, Mdm2 MdmX PPI 54.7, aSyn 5UTR inh 84.1 | Jurkat NFkB conf 55.7 | Mdm2-MdmX conf 48.8 | FLuc counter 56.0
Cn1c(=O)oc2cc(S(=O)(=O)N3CCCc4ccccc43)ccc21	Jurkat NFkB inh 55.4, Mdm2 MdmX PPI 54.6 | Jurkat NFkB conf inactive | Mdm2-MdmX conf 59.2 | FLuc counter 65.2
CCOC(=O)c1ccccc1NC(=O)Cn1c(-c2nonc2N)nc2ccccc21	Jurkat NFkB inh 81.7, Mdm2 MdmX PPI 60.7, aSyn 5UTR inh 73.0 | Jurkat NFkB conf 61.2 | Mdm2-MdmX conf 55.2 | FLuc counter 77.2
COc1ccc(-c2cc3ccc(OC)cc3cn2)cc1	none (no result: VIM-2 inhibitor, IMP-1 inh, aSyn 5UTR inh) | 697 NFkB conf inactive
COc1cccc(CN(C)C(=O)c2cc(S(=O)(=O)N3CCCC3)ccc2C)c1OC	none (no result: VIM-2 inhibitor, IMP-1 inh, aSyn 5UTR inh)
CC(C)NCC(O)Cn1c2c(c3ccccc31)CCc1c-2cnn1-c1ccccc1 (configuration not stated)	Jurkat NFkB inh 58.5, Mdm2 MdmX PPI 98.1, aSyn 5UTR inh 107.8 | Jurkat NFkB conf inactive | Mdm2-MdmX conf 73.7 | FLuc counter inactive
Cc1c(C)c2ccc(O[C@@H]3O[C@H](CO)[C@H](O)[C@H](O)[C@H]3O)cc2oc1=O	none
COc1ccc(-c2c([C@H]3[C@@H]4C=CCC[C@@]4(C)C(=O)N3Cc3ccccc3)ccc3ccccc23)cc1OC	none (no result: VIM-2 inhibitor, IMP-1 inh)
